Source: ChEMBL document CHEMBL1147917, “Synthesis and crystallographic analysis of benzophenone derivatives--the potential anti-inflammatory agents” (Bioorg Med Chem, 2007)
Active and inactive are the calls of the source. No cut-off for these calls is given here.

Legend:
Rattus norvegicus [1] = assay: Antiinflammatory activity against carrageenan-induced paw edema in Albino rat assessed as oedema inhibition relative to control at 20 mg/kg, po; format: functional
Summary of the method: (§1)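 Rats given test compound orally; 30 min later, 0.2 mL of 1% carrageenan in 0.9% NaCl injected subcutaneously into plantar aponeurosis of the hind paw. Paw volume measured by water plethysmometer before and at 3 h. Mean paw-volume increase compared with a carrageenan-only control group of five rats. % inhibition = (1 − Gt/Gc) × 100. Values are means of three determinations.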

Rattus norvegicus [2] = assay: Antiinflammatory activity against carrageenan-induced paw edema in Albino rat assessed as oedema inhibition relative to control at 80 mg/kg, po; format: functional; summary of the method: as §1
Rattus norvegicus [3] = assay: Antiinflammatory activity against carrageenan-induced paw edema in Albino rat assessed as oedema inhibition relative to control at 40 mg/kg, po; format: functional; summary of the method: as §1
Rattus norvegicus [4] = assay: Toxicity in rat assessed as incidence of hyperaemia at 100 mg/kg, po; format: organism-based; set-up: dose 100 mg/kg, route oral; conditions: in vivo
Summary of the method: (§2)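 Groups of 10 rats (200–230 g), fasted 24 h, dosed orally; controls untreated. Sacrificed 5 h after dosing. Stomach and small intestine examined under microscope for hyperaemia, epithelial shedding, petechiae, frank haemorrhage, erosion or discrete ulceration with or without perforation. Result expressed as percentage of animals affected.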

Rattus norvegicus [5] = assay: Toxicity in rat assessed as incidence of hyperaemia at 200 mg/kg, po; format: organism-based; set-up: dose 200 mg/kg, route oral; conditions: in vivo; summary of the method: as §2
Rattus norvegicus [6] = assay: Toxicity in rat assessed as incidence of hyperaemia at 400 mg/kg, po; format: organism-based; set-up: dose 400 mg/kg, route oral; conditions: in vivo; summary of the method: as §2
Rattus norvegicus [7] = assay: Toxicity in rat assessed as incidence of ulcer at 200 mg/kg, po; format: organism-based; set-up: dose 200 mg/kg, route oral; conditions: in vivo; summary of the method: as §2
Rattus norvegicus [8] = assay: Toxicity in rat assessed as incidence of ulcer at 100 mg/kg, po; format: organism-based; set-up: dose 100 mg/kg, route oral; conditions: in vivo; summary of the method: as §2
Rattus norvegicus [9] = assay: Toxicity in rat assessed as incidence of ulcer at 400 mg/kg, po; format: organism-based; set-up: dose 400 mg/kg, route oral; conditions: in vivo; summary of the method: as §2
Oryctolagus cuniculus = species on record: Oryctolagus cuniculus; assay: Inhibition of rabbit microsomal COX at 10 uM
Summary of the method: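 COX source: microsomal pellet from minced, homogenized rabbit distal colon mucosa in 0.1 M Tris, pH 8.0, used immediately. Microsomes preincubated with test agent 10 min at 37 °C in Tris-HCl pH 8.0 with 2 mM glutathione, 5 mM L-tryptophan and 1 µM haematin. Then 20 µM arachidonic acid plus [1-14C] tracer added for 5 min at 37 °C. PGE2 separated by isocratic HPLC; co-eluting radioactivity counted by scintillation. % inhibition calculated versus paired controls.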

Rattus norvegicus [10] = assay: Antiinflammatory activity against carrageenan-induced paw edema in po dosed Albino rat assessed as oedema inhibition; format: functional
[11] = Toxicity in ip dosed Albino mouse; format: organism-based; conditions: in vivo, read-out: ALD50
Summary of the method: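 Albino mice, 25–30 g, groups of 10, given test compounds intraperitoneally at different dose levels. Mortality per group recorded 24 h after dosing. Approximate 50% lethal dose (ALD50) calculated from mortality data by the Smith method.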

Compound | inhibition in vivo at 20 mg/kg (Rattus norvegicus [1]) | inhibition in vivo at 80 mg/kg (Rattus norvegicus [2]) | inhibition in vivo at 40 mg/kg (Rattus norvegicus [3]) | Activity (Rattus norvegicus [4]) | Activity (Rattus norvegicus [5]) | Activity (Rattus norvegicus [6]) | Activity (Rattus norvegicus [7]) | Activity (Rattus norvegicus [8]) | Activity (Rattus norvegicus [9]) | inhibition (Oryctolagus cuniculus) | ED50 (Rattus norvegicus [10]) | LD50 [11] | Activity (Oryctolagus cuniculus)
O=C(Oc1ccc(Br)cc1C(=O)c1ccc(Cl)cc1)c1ccc(Cl)cc1 | 23.4% | 77.1% | 46.5% | 50% | 70% | 100% | 10% | 5% | 25% | 87% | 61.5 mg/kg | > 1000 mg/kg | –
Cc1ccc(C(=O)c2cc(F)ccc2OC(=O)c2ccc(Cl)cc2)cc1 | 16.6% | 64.1% | 44.6% | 50% | 70% | 90% | 20% | 15% | 25% | 70% | 76.2 mg/kg | > 1000 mg/kg | –
Cc1ccc(OC(=O)c2ccccc2)c(C(=O)c2ccc(Cl)cc2)c1 | 14.7% | 47.5% | 24.2% | 20% | 40% | 60% | 50% | 40% | 80% | – | 77.9 mg/kg | > 1000 mg/kg | inactive
Cc1ccc(OC(=O)c2cccc(Cl)c2)c(C(=O)c2cccc(Cl)c2)c1 | 15.1% | 56.4% | 29.9% | 25% | 40% | 50% | 65% | 50% | 75% | – | 55.7 mg/kg | > 1000 mg/kg | inactive
Cc1ccc(C(=O)Oc2ccc(C)cc2C(=O)c2ccc(C)cc2)cc1 | 20.6% | 60.1% | 30.5% | 40% | 60% | 80% | 15% | 10% | 20% | 65% | 76.2 mg/kg | > 1000 mg/kg | –
Cc1ccc(C(=O)Oc2ccc(Cl)cc2C(=O)c2ccc(Cl)cc2)cc1 | 29.2% | 77.1% | 30.4% | 50% | 70% | 100% | 15% | 10% | 20% | 85% | 60.5 mg/kg | > 1000 mg/kg | –
CCCCC1C(=O)N(c2ccccc2)N(c2ccccc2)C1=O [PHENYLBUTAZONE] | 30.1% | 55.1% | 33% | 25% | 50% | 80% | 65% | 35% | 90% | 85% | – | – | –
CC(=O)Oc1ccccc1C(=O)O [ASPIRIN] | 29.5% | 55.1% | 30.5% | 25% | 55% | 85% | 90% | 75% | 85% | 95% | 95.5 mg/kg | – | –
O=C(Oc1ccc(Cl)cc1C(=O)c1cccc(Cl)c1Cl)c1ccccc1 | 21.1% | 63.8% | 29.8% | 70% | 90% | 100% | 20% | 10% | 40% | 40% | 63.6 mg/kg | > 1000 mg/kg | –
O=C(Oc1ccc(Cl)cc1C(=O)c1ccc(Cl)cc1)c1ccc(Cl)cc1 | 35.5% | 60.1% | 48.5% | 60% | 80% | 100% | 10% | 5% | 15% | 60% | 65.5 mg/kg | > 1000 mg/kg | –
Cc1ccc(C(=O)Oc2ccc(C)cc2C(=O)c2ccccc2)cc1 | 15.5% | 46.5% | 29.4% | 20% | 35% | 55% | 55% | 45% | 80% | – | 75.5 mg/kg | > 1000 mg/kg | inactive
Cc1ccc(OC(=O)c2ccccc2C)c(C(=O)c2ccccc2C)c1 | 17.5% | 64.8% | 33.9% | 50% | 70% | 90% | 30% | 20% | 40% | 70% | 78.9 mg/kg | > 1000 mg/kg | –
Cc1ccc(OC(=O)c2ccccc2)c(C(=O)c2cccc(F)c2)c1 | 18.5% | 40.5% | 30.2% | 25% | 40% | 50% | 65% | 50% | 75% | – | 75.5 mg/kg | > 1000 mg/kg | inactive
Cc1ccc(C(=O)Oc2ccc(F)cc2C(=O)c2ccc(C)cc2)cc1 | 20.5% | 50.5% | 35.5% | 30% | 55% | 90% | 25% | 20% | 45% | 30% | 70.1 mg/kg | > 1000 mg/kg | –
Cc1ccc(OC(=O)c2ccccc2)c(C(=O)c2ccccc2)c1 | 15.1% | 56.4% | 29.9% | 40% | 60% | 100% | 20% | 10% | 40% | 20% | 78.6 mg/kg | > 1000 mg/kg | –
